{"source": "PubChem BioAssay AID1229", "about": "(Sanford-Burnham Center for Chemical Genomics, 2008)", "note": "In all, about 190,000 compounds went through this assay and about 10 (0.005%) were called active.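 Rule for the calls: active = diaphorase activity raised at least twofold by the compound at 20 µM; inactive = activation factor below 2.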 For the sample, actives were picked, then their nearest neighbours and some compounds at random."}
{"assay": "compounds boosting diaphorase resazurin reduction – biochemical, uHTS, resorufin fluorescence, counter-screen for diaphorase-coupled primary assays, primary screen (AID 1229)", "details": "Diaphorase/resazurin coupled assay, 16 min, at 20 µM, stronger effect = higher value, 1 = vehicle wells, 0 = NADH-free wells", "how_it_was_run": "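test system = bacterial diaphorase enzyme (C. kluyveri) | quantity = enzyme 0.07 U/mL final | reagent = NADH substrate 0.114 mM plus resazurin dye 0.1 mM, final | incubation = 16 min enzyme reaction, ambient temperature | buffer or medium = HEPES pH 7.4 buffer with MgCl2 and Tween 20 | signal = fluorescence of resorufin, 544 nm excitation, 590 nm emission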"}
{"smiles": "CNC(=O)c1ccc(NC(=O)c2cccc(C(F)(F)F)c2)cc1", "activation factor": "0.9 (inactive)"}
{"smiles": "COCC1CCCN(Cc2cn[nH]c2-c2cc3ccccc3o2)C1", "note": "(stereo not given)", "activation factor": "0.9 (inactive)"}
{"smiles": "CC(=O)Nc1ccc(S(=O)(=O)Nc2ccc(-c3ccc4nnc(C)n4n3)cc2)cc1", "activation factor": "1.1 (inactive)"}
{"smiles": "CSc1cc(C)[nH]c(=O)n1", "activation factor": "0.9 (inactive)"}
{"smiles": "Cc1ccc(NC(=O)OCCNC(=O)c2ccncc2)cc1", "activation factor": "1 (inactive)"}
{"smiles": "N#Cc1c(NC(=O)C2CCCO2)sc2c1CCCCC2", "note": "(stereo not given)", "activation factor": "1 (inactive)"}
{"smiles": "COc1ccc(/C=C(\\C#N)C(=O)NCCCn2ccnc2)cc1", "activation factor": "1 (inactive)"}
{"smiles": "C[n+]1ccc(/C=C/c2c[nH]c3ccccc23)cc1", "activation factor": "1 (inactive)"}
{"smiles": "COc1ccc(N2CCN(C(=O)/C(C#N)=C/c3ccccc3)CC2)cc1", "activation factor": "1 (inactive)"}
{"smiles": "S=C(Cc1ccc(Cl)cc1)N1CCOCC1", "activation factor": "1 (inactive)"}
{"smiles": "COc1cccc(-n2c(=S)[nH]c3c(oc4ccccc43)c2=O)c1", "activation factor": "0.3 (inactive)"}
{"smiles": "CC(C(=O)O)n1cnc2sc3c(c2c1=O)CCCC3", "note": "(stereo not given)", "activation factor": "0.9 (inactive)"}
{"smiles": "NC1=NN(c2cccc(C(=O)O)c2)C(=O)C1", "activation factor": "0.9 (inactive)"}
{"smiles": "CCOc1ccc(N2C(=O)CN(c3cccc4ccccc34)C2=S)cc1", "activation factor": "1 (inactive)"}
{"smiles": "COc1ccc(CN2CCN(Cc3cn(C)nc3-c3ccccc3)CC2CCO)c(C)c1C", "note": "(stereo not given)", "activation factor": "1 (inactive)"}
{"smiles": "Cc1cc(C)cc(OCC(=O)NNC(=O)CCN2C(=O)c3ccccc3C2=O)c1", "activation factor": "0.9 (inactive)"}
{"smiles": "CCC1S/C(=N/N=C/c2ccco2)NC1=O", "note": "(stereo not given)", "activation factor": "0.9 (inactive)"}
{"smiles": "COC(=O)/C=C\\C(=O)Nc1cccc([N+](=O)[O-])c1", "activation factor": "1.1 (inactive)"}
{"smiles": "C/C(Cn1nnc2ccccc21)=N\\OC(=O)c1cc(F)c(F)cc1Cl", "activation factor": "0.9 (inactive)"}
{"smiles": "COc1cc2[nH]c(=S)n(Cc3ccc(F)cc3)c(=O)c2cc1OC", "activation factor": "0.9 (inactive)"}
{"smiles": "O=C(COc1cccc(F)c1)Oc1ccc(C(=O)c2ccccc2)cc1", "activation factor": "0.9 (inactive)"}
{"smiles": "Cc1cc(C)n(-c2nnc(N3CCN(c4ccccc4)CC3)nn2)n1", "activation factor": "0.9 (inactive)"}
{"smiles": "O=S(=O)(Nc1cc(S(=O)(=O)N2CCOCC2)ccc1N1CCCC1)c1cccs1", "activation factor": "0.9 (inactive)"}
{"smiles": "Cc1cccc(C(=O)OCC(=O)NCC(C)C)c1O", "activation factor": "0.9 (inactive)"}
{"smiles": "CCOC(=O)C/C(C)=N\\Nc1ccc([N+](=O)[O-])cc1[N+](=O)[O-]", "activation factor": "0.9 (inactive)"}
{"smiles": "O=C(COC(=O)c1ccc(Cl)nc1)NCc1ccc2c(c1)OCO2", "activation factor": "1 (inactive)"}
{"smiles": "COc1ccc([N+](=O)[O-])cc1NC(=O)c1ccc(N(Cc2ccccc2C)S(C)(=O)=O)cc1", "activation factor": "0.9 (inactive)"}
{"smiles": "CCOC(=O)C1CCN(C(=O)c2ccccc2N(C)S(=O)(=O)c2ccccc2)CC1", "activation factor": "1 (inactive)"}
{"smiles": "CCN(CC(=O)NCCc1ccccc1)S(=O)(=O)c1ccccc1", "activation factor": "1 (inactive)"}
{"smiles": "O=C(CSc1ccc(-c2ccccc2)nn1)NCC1CCCO1", "note": "(stereo not given)", "activation factor": "1.1 (inactive)"}
{"smiles": "COc1ccc(/C=C/C(=O)c2ccc(NS(=O)(=O)c3ccc(C)cc3)cc2)cc1O", "activation factor": "0.7 (inactive)"}
{"smiles": "Cc1nc([N+](=O)[O-])cn1CC(=O)Nc1ccc2c(c1)OCO2", "activation factor": "0.9 (inactive)"}
{"smiles": "Cc1cc(Cl)ccc1C(=O)C1CCCN(C(=O)CCN2CCCO2)C1", "note": "(stereo not given)", "activation factor": "1 (inactive)"}
{"smiles": "CCO[C@H]1OC(C(=O)NCc2ccccc2)=C[C@@H](c2coc3ccccc3c2=O)[C@@H]1CCCO", "activation factor": "0.8 (inactive)"}
{"smiles": "C=CCNCCCCOc1ccccc1", "activation factor": "1.1 (inactive)"}
{"smiles": "COc1cc(C(=S)NCc2ccccc2)cc(Br)c1O", "activation factor": "1 (inactive)"}
{"smiles": "CO/N=C(\\N)c1ccc([N+](=O)[O-])cc1", "activation factor": "0.9 (inactive)"}
{"smiles": "O=c1[nH]c2cccnc2n(CCNc2ncc(C(F)(F)F)cc2Cl)c1=O", "activation factor": "0.8 (inactive)"}
{"smiles": "Cn1cnnc1SCc1nnc(-c2ccccc2Br)o1", "activation factor": "1 (inactive)"}
{"smiles": "O=c1cc(CO)oc(C(Nc2cccc(C(F)(F)F)c2)c2ccccn2)c1O", "note": "(stereo not given)", "activation factor": "0.7 (inactive)"}
{"smiles": "C/C(=N\\NC(=O)CNC(=O)C(c1ccccc1)c1ccccc1)c1ccc(C)cc1", "activation factor": "0.9 (inactive)"}
{"smiles": "Cc1cccc(-n2c(=O)c3c(C)c(C)sc3n(CC(N)=O)c2=O)c1", "activation factor": "1.1 (inactive)"}
{"smiles": "COc1cc(NC(=O)CSc2nnc3ccc(-c4ccncc4)nn23)cc(OC)c1", "activation factor": "0.8 (inactive)"}
{"smiles": "Cc1cc(F)ccc1S(=O)(=O)Nc1ncnc2scc(-c3ccc(F)cc3)c12", "activation factor": "0.8 (inactive)"}
{"smiles": "CN1C=CC=C/C1=C1\\SC(=S)N(Cc2ccccc2)C1=O", "activation factor": "1 (inactive)"}
{"smiles": "COc1ccc(OC)c(S(=O)(=O)NCCC(C)C)c1", "activation factor": "1.1 (inactive)"}
{"smiles": "C#CCOCCOCCOCCNc1nc(N2CCN(C(=O)[C@H](CCCCN)n3cc([C@@H](N)C(C)CC)nn3)CC2)nc(N2CCN(C(=O)[C@H](Cc3ccc(O)cc3)n3cc([C@@H](N)C(C)CC)nn3)CC2)n1", "note": "(stereo not given in full)", "activation factor": "1.7 (inactive)"}
{"smiles": "Cn1c(=O)cc(OCC(=O)N2CCN(c3ccccc3F)CC2)c2ccccc21", "activation factor": "0.9 (inactive)"}
{"smiles": "COc1ccccc1C(=O)Nc1ccc(OCc2nnc3c4ccccc4c(C)nn23)cc1", "activation factor": "0.8 (inactive)"}
{"smiles": "Cn1cnnc1Sc1ccc(CN2CCN(C3CCCC3)C(CCO)C2)o1", "note": "(stereo not given)", "activation factor": "1 (inactive)"}
{"smiles": "CNC(=S)NNC(=O)c1cccn(Cc2ccccc2)c1=O", "activation factor": "1 (inactive)"}
{"smiles": "CCN(CC)CCNC(=O)c1sc2ncn(CC(=O)Nc3ccc(C)c(Cl)c3)c(=O)c2c1C", "activation factor": "0.9 (inactive)"}
{"smiles": "CC(=O)Nc1ccc(S(=O)(=O)Nc2nccc(/C=C/c3ccccc3F)n2)cc1", "activation factor": "0.8 (inactive)"}
{"smiles": "CCOC(=O)CSc1nc(C)cc2c1C(=O)OC2", "activation factor": "1 (inactive)"}
{"smiles": "Cc1ccc(/C(N)=N/OC(=O)COc2ccc(Cl)c(C)c2)cc1", "activation factor": "0.9 (inactive)"}
{"smiles": "COc1ccc(-c2csc(-c3cccs3)n2)cc1OC", "activation factor": "0.8 (inactive)"}
{"smiles": "CCCOc1ccc(NC(=O)CC2C(=O)N(C)C(=S)N2Cc2ccc3c(c2)OCO3)cc1", "note": "(stereo not given)", "activation factor": "0.8 (inactive)"}
{"smiles": "O=C(C1=C[C@H](c2coc3ccccc3c2=O)C[C@H](OCc2ccc(CO)cc2)O1)N1CCOCC1", "activation factor": "0.8 (inactive)"}
{"smiles": "COC(=O)CSc1ccc2nnc(CCNS(=O)(=O)c3ccc(C)cc3)n2n1", "activation factor": "0.7 (inactive)"}
{"smiles": "O=S1(=O)CC/C(=N\\Nc2ccc(F)cc2)c2ccsc21", "activation factor": "0.9 (inactive)"}
{"smiles": "CCCN=C1NC(=O)C(CC(=O)NCCc2ccc(OC)c(OC)c2)S1", "note": "(stereo not given)", "activation factor": "0.9 (inactive)"}
{"smiles": "O=C(NC1CCCC1)C(NS(=O)(=O)c1ccc(Br)s1)c1ccccc1", "note": "(stereo not given)", "activation factor": "0.9 (inactive)"}
{"smiles": "O=C(c1ccc2c(c1)N(Cc1ccc(F)cc1)C(=O)c1ccccc1S2(=O)=O)N1CCN(c2ccccn2)CC1", "activation factor": "0.8 (inactive)"}
{"smiles": "CCCn1c(=O)c2c(C(F)(F)F)cc(-c3cccs3)nc2n(CCC)c1=O", "activation factor": "1 (inactive)"}
{"smiles": "Cc1ccc(N(Cc2cc3ccccc3[nH]c2=O)C(=O)c2cccs2)cc1", "activation factor": "0.9 (inactive)"}
{"smiles": "Cc1cc(C)n(Cc2cnc(N3CCOCC3)s2)n1", "activation factor": "1 (inactive)"}
{"smiles": "Cc1cccc(OCCNC(=O)CSc2ccc(C(F)(F)F)cc2[N+](=O)[O-])c1", "activation factor": "0.9 (inactive)"}
{"smiles": "Cc1cccc2cc3c(N)c(C(=O)N4CCCc5ccccc54)sc3nc12", "activation factor": "0.8 (inactive)"}
{"smiles": "CCOC(=O)C(C)Sc1nnc(CSc2nc3nc(C)cc(C)n3n2)o1", "note": "(stereo not given)", "activation factor": "1 (inactive)"}
{"smiles": "CCn1c(SCC(=O)Nc2ccc(C)cc2)nc2nc3c(cc2c1=O)CCCC3", "activation factor": "0.9 (inactive)"}
{"smiles": "Cc1cc(NS(=O)(=O)c2ccc(NC(=O)c3cccc(OC(F)F)c3)cc2)nc(C)n1", "activation factor": "1 (inactive)"}
{"smiles": "COc1ccc(C(=O)O/N=C(\\N)Cc2ccc(Cl)cc2Cl)cc1OC", "activation factor": "1 (inactive)"}
{"smiles": "O=C(Nc1ccc2c(c1)OCO2)c1sc2cc(Cl)ccc2c1Cl", "activation factor": "1 (inactive)"}
{"smiles": "O=C(Nc1ccc(Cl)cn1)c1ccc2c(c1)OCCO2", "activation factor": "1 (inactive)"}
{"smiles": "Cc1ccc(NC2=C(Cl)C(=O)OC2OC(=O)c2ccccc2C)cc1", "note": "(stereo not given)", "activation factor": "0.9 (inactive)"}
{"smiles": "O=C(/C(=C/c1cccc(Cl)c1)c1nc2ccccc2[nH]1)c1ccccc1", "activation factor": "0.9 (inactive)"}
{"smiles": "CC1=C[C@H]2Cc3cc(C)cc(C)c3S(=O)(=O)[C@@H]2C=C1", "activation factor": "0.9 (inactive)"}
{"smiles": "Cc1cc(Cl)ccc1NC(=S)NCCCN1CCCC1=O", "activation factor": "1 (inactive)"}
{"smiles": "COc1cccc(CC2(CO)CCN(Cc3cnc(-c4cccc(C)c4)nc3)CC2)c1", "activation factor": "0.7 (inactive)"}
{"smiles": "Cn1c(SCC(=O)Nc2ccc(Br)cc2F)nnc1-c1ccco1", "activation factor": "0.9 (inactive)"}
{"smiles": "Cc1cc(C)n2nc(SCC(N)=O)nc2n1", "activation factor": "1 (inactive)"}
{"smiles": "CN1C(=O)/C(=C/c2ccc(C(=O)NC3CCCC3)cc2)Oc2ccccc21", "activation factor": "1 (inactive)"}
{"smiles": "O=C(NNC(=S)Nc1ccccc1)c1cccc(S(=O)(=O)N2CCOCC2)c1", "activation factor": "0.9 (inactive)"}
{"smiles": "Cc1ccccc1CN1C[C@@H]2C[C@@H](c3ccc4nsnc4c3)N3CCC[C@@]23C1=O", "activation factor": "0.8 (inactive)"}
{"smiles": "COC(=O)N/N=C/c1ccc(-c2ccc(Cl)c(Cl)c2)o1", "activation factor": "0.9 (inactive)"}
{"smiles": "CCCCOc1ccc(C(=O)N/C(=C/C=C/c2ccccc2)C(=O)N2CCOCC2)cc1", "activation factor": "0.8 (inactive)"}
{"smiles": "COc1cccc(CNC(=O)c2n[nH]c3ccccc23)c1", "activation factor": "1 (inactive)"}
{"smiles": "Cc1cc(C)cc(OCC(=O)NCc2cc(C)nc3ccccc23)c1", "activation factor": "1 (inactive)"}
{"smiles": "Cc1cc(NC(=O)CSc2nc3ccccc3n2CC(C)C)no1", "activation factor": "0.8 (inactive)"}
{"smiles": "Cc1ccccc1C(CC(=O)c1cccs1)C(C#N)C#N", "note": "(stereo not given)", "activation factor": "0.9 (inactive)"}
{"smiles": "CC1CN(S(=O)(=O)c2ccc(C(=O)NN3CCN(C)CC3)cc2)CC(C)O1", "note": "(stereo not given)", "activation factor": "0.9 (inactive)"}
{"smiles": "O=C(C1CC1)N1N=C2CCCCC2C1(O)C(F)(F)F", "note": "(stereo not given)", "activation factor": "0.9 (inactive)"}
{"smiles": "COC(=O)CC1=NN(c2ccccc2)C(=O)C1", "activation factor": "1.1 (inactive)"}
{"smiles": "C/C(=N\\NS(=O)(=O)c1ccc(Cl)cc1)c1ccc(NC(=O)c2ccco2)cc1", "activation factor": "0.8 (inactive)"}
{"smiles": "CC(=O)N(CN1C(=O)C2C3C=CC(C3)C2C1=O)c1cccc(Cl)c1", "note": "(stereo not given)", "activation factor": "1.1 (inactive)"}
{"smiles": "CC1CCCCC1NC(=O)/C(C#N)=C/C=C/c1ccccc1[N+](=O)[O-]", "note": "(stereo not given)", "activation factor": "0.8 (inactive)"}
{"smiles": "CC(C)CCN1CCN(Cc2ccc(C(F)(F)F)cc2)CC1CCO", "note": "(stereo not given)", "activation factor": "1 (inactive)"}
{"smiles": "Cc1cccc(-n2c(Cc3cc(=O)[nH]c(=O)[nH]3)nnc2SCC(=O)Nc2cccc(C(F)(F)F)c2)c1", "activation factor": "1 (inactive)"}
{"smiles": "NC1=NC(=O)C(Cc2cccc(Cl)c2Cl)S1", "note": "(stereo not given)", "activation factor": "1 (inactive)"}
{"smiles": "O=C1NC2(CCCCCC2)C(=O)N1CCS(=O)(=O)Oc1ccccc1", "activation factor": "1 (inactive)"}
